Laboratory results reported in ChEMBL document CHEMBL4000155, “Synthesis and Antileukemic Activities of Piperlongumine and HDAC Inhibitor Hybrids against Acute Myeloid Leukemia Cells” (J Med Chem, 2016).
Active and inactive are the calls of the source. The rule behind the calls is not given here.

Assays:
Homo sapiens = organism: Homo sapiens; conditions: at 1 µM
U-937 [1] = experiment: Effect on SAHA-induced DNA damage in p53 null human U937 cells assessed as increase in gammaH2AX expression level by measuring ratio of gammaH2AX to beta-actin level at 2 uM after 24 hrs by Western blot analysis relative to control; assay type: functional
Method in brief: (§1)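 U937 cells treated 24 h, alone or PL+SAHA. Whole-cell lysates (protease/phosphatase inhibitors) immunoblotted for γH2AX, CHK1, RAD51, Bim and XIAP. Band densitometry normalised to β-actin, then expressed as fold change relative to the untreated control.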

U-937 [2] = experiment: Antiproliferative activity against p53 null human U937 cells after 72 hrs by MTT assay; assay type: functional, cell-based; conditions: U-937, 72 h
U-937 [3] = experiment: Induction of DNA damage in p53 null human U937 cells assessed as decrease in CHK1 expression level by measuring ratio of CHK1 to beta-actin level at 2 uM after 24 hrs by Western blot analysis relative to control; assay type: functional
Method in brief: as §1

U-937 [4] = experiment: Effect on SAHA-induced apoptosis in p53 null human U937 cells assessed as decrease in XIAP expression level by measuring ratio of XIAP to beta-actin level at 2 uM after 24 hrs by Western blot analysis relative to control; assay type: functional
Method in brief: as §1

U-937 [5] = experiment: Induction of DNA damage in p53 null human U937 cells at 2 uM after 20 hrs by SYBR gold staining based alkaline comet assay; assay type: functional, cell-based
Method in brief: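 U937 cells treated 20 h with SAHA and PL alone or combined (16 h for hybrids). Alkaline single-cell gel electrophoresis, SYBR Gold staining, microscopy. Median % DNA in tail from 4 replicate gels ± s.e.m.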

U-937 [6] = experiment: Induction of apoptosis in p53 null human U937 cells assessed as decrease in XIAP expression level by measuring ratio of XIAP to beta-actin level at 2 uM after 24 hrs by Western blot analysis relative to control; assay type: functional
Method in brief: as §1

HL-60 [7] = experiment: Antiproliferative activity against Ara-C resistant human HL60 cells after 72 hrs by MTT assay; assay type: functional, cell-based; conditions: HL-60, 72 h
MCF-10A = experiment: Cytotoxicity against human MCF10A cells assessed as decrease in cell viability at 0.5 to 5 uM after 24 hrs by MTT assay; assay type: cell-based
Method in brief: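 MCF-10A (DMEM/F12, 5% horse serum, hydrocortisone, cholera toxin, insulin, EGF) and U937 (RPMI 1640, 10% FBS) were exposed to 0.5–5 μM, alone or PL+SAHA 1:1, for 24 h. MTT 0.05 mg/mL, 3 h at 37 °C, DMSO solubilization, A570. Viability given as mean ± SD of four to six independent experiments. DMSO <0.1% vehicle control.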

[8] = Antiproliferative activity against human CMS cells after 72 hrs by MTT assay; assay type: functional, cell-based
Method in brief: (§2)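 AML cell lines grown in RPMI 1640 with 10% FBS (20% for MOLM-13), 2 mM L-glutamine and penicillin/streptomycin at 37 °C, 5% CO2. Ara-C-resistant HL-60 and CMK sublines came from stepwise cytarabine selection and were kept in 600 nM or 300 nM cytarabine respectively. Cells were treated 72 h. MTT 0.05 mg/mL, 3 h at 37 °C, DMSO solubilization, absorbance at 570 nm. IC50 given ± SEM.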

CMK [9] = experiment: Antiproliferative activity against Ara-C resistant human CMK cells after 72 hrs by MTT assay; assay type: functional, cell-based
U-937 [10] = experiment: Induction of apoptosis in p53 null human U937 cells at 1 uM after 24 hrs in presence of SAHA by annexin V-FITC/PI staining based flow cytometry; assay type: functional
Method in brief: (§3)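 Cells treated 24 h, single agents or SAHA+PL at 1:1 (each drug at the stated concentration). Annexin V-FITC/PI kit staining, then flow cytometry, reported as % Annexin V+ cells. Three independent experiments in triplicate, with data from one representative experiment. DMSO <0.1% vehicle control.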

OCI-AML-3 = experiment: Antiproliferative activity against human OCI-AML3 cells after 72 hrs by MTT assay; assay type: functional, cell-based; conditions: OCI-AML-3, 72 h
MV4-11 [11] = experiment: Antiproliferative activity against human MV4-11 cells after 72 hrs by MTT assay; assay type: functional, cell-based; conditions: MV4-11, 72 h
MV4-11 [12] = experiment: Antiproliferative activity against human MV4-11 cells after 72 hrs in presence of SAHA by MTT assay; assay type: functional, cell-based; conditions: MV4-11, 72 h
U-937 [13] = experiment: Induction of apoptosis in p53 null human U937 cells at 2 uM preincubated with NAC for 3 hrs followed by compound addition measured after 24 hrs in presence of SAHA by annexin V-FITC/PI staining based flow cytometry; assay type: functional, cell-based
Method in brief: (§4)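 U937 cells preincubated 3 h with 3 mM NAC or vehicle and washed with PBS to remove excess NAC. Then drug alone or with SAHA for 24 h. Apoptosis scored as % Annexin V+ by Annexin V-FITC/PI flow cytometry; vehicle DMSO < 0.1% v/v.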

HL-60 [14] = experiment: Antiproliferative activity against human HL60 cells after 72 hrs by MTT assay; assay type: functional, cell-based; conditions: HL-60, 72 h
CMK [15] = experiment: Antiproliferative activity against human CMK cells after 72 hrs by MTT assay; assay type: functional, cell-based
U-937 [16] = experiment: Induction of apoptosis in p53 null human U937 cells at 2 uM preincubated with NAC for 3 hrs followed by compound addition measured after 24 hrs by annexin V-FITC/PI staining based flow cytometry; assay type: functional, cell-based
Method in brief: as §4

[17] = Antiproliferative activity against human CMS cells after 72 hrs in presence of SAHA by MTT assay; assay type: functional, cell-based
Method in brief: as §2

U-937 [18] = experiment: Induction of DNA damage in p53 null human U937 cells assessed as increase in gammaH2AX expression level by measuring ratio of gammaH2AX to beta-actin level at 2 uM after 24 hrs by Western blot analysis relative to control; assay type: functional
Method in brief: as §1

[19] = Antiproliferative activity against human CMY cells after 72 hrs by MTT assay; assay type: functional, cell-based
U-937 [20] = experiment: Induction of apoptosis in p53 null human U937 cells assessed as increase in Bim EL expression level by measuring ratio of Bim EL to beta-actin level at 2 uM after 24 hrs by Western blot analysis relative to control; assay type: functional
Method in brief: as §1

MOLM-13 [21] = experiment: Antiproliferative activity against human MOLM13 cells harboring wild type p53/FLT3-ITD mutant after 72 hrs by MTT assay; assay type: functional, cell-based; conditions: MOLM-13, 72 h
[22] = Chemical stability of the compound in pH 7.4 phosphate buffer at 50 uM incubated up to 4 hrs in absence of GSH by HPLC analysis; assay type: physicochemical; conditions: pH 7.4, 4 h
Method in brief: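 Compound at 50 μM incubated with or without 5 mM GSH in phosphate buffer pH 7.4 at 37 °C for up to 4 h. Mixtures analysed by HPLC with water/0.1% formic acid/10% methanol versus 0.1% formic acid in acetonitrile, 0.5 mL/min, 10–80% B gradient over 18 min.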

MOLM-13 [23] = experiment: Induction of apoptosis in human MOLM13 cells harboring wild type p53/FLT3-ITD mutant at 2 uM after 24 hrs by annexin V-FITC/PI staining based flow cytometry; assay type: functional
Method in brief: as §3

U-937 [24] = experiment: Induction of apoptosis in p53 null human U937 cells assessed as PARP-1 cleavage after 24 hrs by Western blot analysis; assay type: functional, cell-based
Method in brief: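 U937 cells exposed for 24 h. Lysates with protease/phosphatase inhibitors were separated by SDS-PAGE, transferred to PVDF and probed for PARP and cleaved caspase-3, with β-actin as loading control.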

SMILES: COc1cc(/C=C/C(=O)N2CCC=CC2=O)cc(OC)c1OC [PIPLARTINE]
- inhibition (Homo sapiens): inactive
- Ratio (U-937 [1]): 4.1
- IC50 (U-937 [2]): 2170 nM
- Ratio (U-937 [3]): 1
- Ratio (U-937 [4]): 0.6
- Activity (U-937 [5]): inactive
- Ratio (U-937 [6]): 1
- IC50 (HL-60 [7]): 2250 nM
- Activity (MCF-10A): Non-Toxic
- IC50 [8]: 3100 nM
- IC50 (CMK [9]): 1910 nM
- Activity (U-937 [10]): 6.2%
- IC50 (OCI-AML-3): 1870 nM
- IC50 (MV4-11 [11]): 1440 nM
- IC50 (MV4-11 [12]): 289 nM
- Activity (U-937 [13]): inactive
- IC50 (HL-60 [14]): 1780 nM
- IC50 (CMK [15]): 2820 nM
- Activity (U-937 [16]): inactive
- IC50 [17]: 1040 nM
- Ratio (U-937 [18]): 1
- IC50 [19]: 1620 nM
- Ratio (U-937 [20]): 1
- IC50 (MOLM-13 [21]): 1840 nM

SMILES: COc1cc(/C=C/C(=O)N2CCC=CC2=O)cc(OC)c1OCCCCCCC(=O)NO
- inhibition (Homo sapiens): Active
- IC50 (U-937 [2]): 498 nM
- Ratio (U-937 [3]): 0.7
- Stability [22]: Stable
- Activity (U-937 [5]): Active
- Ratio (U-937 [6]): 0.6
- IC50 (HL-60 [7]): 692 nM
- Activity (MCF-10A): Non-Toxic
- IC50 [8]: 385 nM
- IC50 (CMK [9]): 215 nM
- IC50 (OCI-AML-3): 615 nM
- IC50 (MV4-11 [11]): 230 nM
- IC50 (HL-60 [14]): 357 nM
- IC50 (CMK [15]): 256 nM
- Activity (U-937 [16]): inactive
- Ratio (U-937 [18]): 4.5
- IC50 [19]: 185 nM
- Activity (MOLM-13 [23]): 65.9%
- Ratio (U-937 [20]): 1.8
- IC50 (MOLM-13 [21]): 454 nM
- Activity (U-937 [24]): Dose-dependent effect
